The source of these data is PubChem BioAssay AID719 (SRMLSC, 2007).

About 940 (1.1%) of roughly 85,000 compounds were called active. For the sample, actives were picked, then their nearest neighbours and some compounds at random. Values without a mark were called inactive.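 How the source made its calls: active means viability at or below 50% in the single dose screen; inactive means viability above 50%.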

The nature of the test: antiproliferative effect on LL 47 fibroblasts – human, LL 47 cells, CellTiter-Glo luminescence, primary screen (AID 719).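 Further: compound exposure lasted 72 h before the ATP readout; 100% = median luminescence of untreated cell-only wells.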 Conditions: LL 47 human lung fibroblast viability, ATP luminescence; at 10 µM; hits give low values. A digest of the protocol:
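Test system: LL 47 human lung fibroblasts; Quantity: 1,150 cells/well; Buffer or medium: IMEM plus 15% FBS; Dosing: tenfold compound dosing solution, DMSO at 0.1%; Timing: overnight cell rest, 72 h compound treatment at 37 °C; Detection: ATP-based CellTiter-Glo luminescent readout; Read-out basis: viability percentage against median untreated-cell control; Controls: cell-only wells, no compound.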
(In general: Cellular ATP, detected with luciferase, serves as a proxy for viable cell number.)
With `Nc1nonc1-c1nc2ccccc2n1CCC(=O)O`, the viability – broadly, a read-out of living cells in per cent, often relative to untreated cells – was 104%.
`Cc1ccc(NC(=O)N2CCC(c3nc4c(nnn4Cc4c(F)cccc4Cl)c(=O)[nH]3)CC2)cc1`: the viability is 95%.
To `O=C(Cc1cccc2ccccc12)Nc1ccc2oc(-c3ccccc3)nc2c1` belongs 99%; to `COc1ccc(NC(=O)/C(Cl)=C(/Cl)S(=O)Cc2ccc(C)cc2)cn1` (stereo not drawn), 1.6% (active).
For the compound `CCNc1nc(NC(C)C)nc(OCCOC(=O)c2ccccc2)n1`, the viability is 108%.
Take `O=C(/C=C/c1ccc(Cl)cc1Cl)c1cccnc1`: the viability is 79%.
For the compound `COc1ccc(-c2nnco2)cc1OC`, the viability was 103%.
To `Cc1cc2c(c(=O)n1Cc1ccco1)C(c1ccccc1)C(C#N)=C(N)O2` (stereo not drawn) belongs 107%; to `O=C(NCc1cccnc1)Nc1ccccc1F`, 96.7%.
The same measure for `Cc1ccoc1C(=O)Nc1cccc(Oc2ccccc2)c1`: 103%.
To `Cc1cc(O)cc(O)c1C(=O)Cc1cnn(-c2ccccc2)c1` belongs 98.6%; to `O=C(c1cccc(C(=O)N2CCN(c3ccc(F)cc3)CC2)c1)N1CCN(c2ccc(F)cc2)CC1`, 97.2%; to `COc1ccc(C(=O)Nc2ccc3c(c2)OCO3)cc1OC`, 100%.
`Cc1cc(SCC(=O)c2ccccc2)nc(SCC(=O)c2ccccc2)n1`: the viability was 102%.
On to `Cc1cccc(OCCCC(=O)Nc2ccc(S(=O)(=O)N3CCCC3)cc2)c1`, for which the viability is 98.6%.
On to `COc1ccc(Nc2oc(-c3ccccc3Cl)nc2C#N)cc1`, for which the viability is 23.1% (active).
To `Cc1nc(SCC(=O)Nc2cc(C)on2)c2c(C)c(C)sc2n1` belongs 99.4%; to `CCCc1[nH]nc2c1C(c1ccc(OC(=O)c3ccco3)cc1)C(C#N)=C(N)O2` (stereo not drawn), 95.1%; to `Cc1cc(C)c2c(n1)nn1c(-n3ccnc3)cc(C)nc21`, 101%.
The same measure for `Cc1cc(=O)oc2cc(OCC3CC(c4ccccc4Cl)=NO3)ccc12` (stereo not drawn): 47.8% (active); for `O=C(Cn1cnc2c(nnn2Cc2ccc(F)cc2)c1=O)NCc1ccc2c(c1)OCO2`: 93.2%; for `CCOc1ccccc1NC(=O)C1CCCN(C(=O)Nc2ccccc2)C1` (stereo not drawn): 106%.
For `Cc1ccc(/C=N/NC(=O)C2=NNC(c3ccccc3)(c3ccccc3)C2)c(O)c1`, the viability was 19.2% (active).
Consider `CCOc1ccc(S(=O)(=O)Nc2ccc(S(=O)(=O)Nc3cc(OC)ccc3OC)cc2)cc1`, for which the viability is 105%.
To `Cc1cccc(N2CCN(C(=O)c3cnn4c(C(F)F)cc(-c5ccccc5)nc34)CC2)c1C` belongs 87.9%; to `CCn1c(/C=C/c2ccc([N+](=O)[O-])o2)nc2ccccc2c1=O`, 9.18% (active).
To `COCCCn1c(SCC(=O)Nc2ccccc2)nnc1-c1ccncc1` belongs 108%; to `C=CCO/N=C(\C)c1c(O)c(C)c(-c2ccccc2)n(-c2ccccc2)c1=O`, 99.4%.
In the case of `CCOc1cc(N2CCOCC2)c(OCC)cc1NC(=O)COC(=O)[C@H](Cc1c[nH]c2ccccc12)NC(C)=O`, the viability was 105%.
To `Cc1cc(C)cc(N(CC(=O)N2CC=C(c3ccccc3)CC2)S(=O)(=O)c2c(C)noc2C)c1` belongs 95.6%.
With `N#CC1=C(N)N(c2ccccc2)C2=C(C(=O)CCC2)C1c1ccccc1` (stereo not drawn), the viability is 93.1%.
To `O=C(CCS(=O)(=O)c1ccccc1)Nc1nc2c(s1)CCCC2` belongs 47.7% (active); to `CC1CCc2c(sc3nc4n(c(=O)c23)CCS4)C1` (stereo not drawn), 104%; to `COc1ccccc1N1CCN(Cc2nnnn2CCc2ccccc2)CC1`, 101%.
To `Cc1ccc(-n2c(SCC(=O)Nc3ccc4c(c3)OCO4)nnc2-c2ccccn2)cc1` belongs 42.1% (active).
For `CC(=O)CCS(=O)(=O)c1ccc(C)c(C)c1`, the viability was 32.5% (active).
To `Cc1ccc(OCC(=O)Nc2ccc(-c3nnc(-c4ccco4)o3)cc2)cc1` belongs 91.8%; to `Fc1ccccc1/C=C1\CCCC2=C1Nc1ncnn1C2c1ccccc1F` (stereo not drawn), 3.89% (active); to `Clc1cccc(N=C2NN=C(c3ccc4c(c3)OCCO4)CS2)c1`, 101%.
To `CN1CCN(CCCNC(=O)c2cc3c(=O)oc4ccccc4c3s2)CC1` belongs 105%; to `COC(=O)c1ccccc1NC(=O)Cc1ccccc1OC`, 102%; to `Cn1c2ccccc2c2c(C(=O)N3CCN(c4ccc(F)cc4)CC3)cn(C3CCCC3)c(=O)c21`, 85.9%.
In the case of `CCc1ccc(NC(=O)CN2C(=O)CSC2=O)cc1`, the viability is 100%.
For `COc1ccc(C2=CC(c3cccc(OC)c3)n3nnnc3N2)cc1` (stereo not drawn), the viability was 86.1%.
Take `COc1ccccc1NC1=NC(c2ccc(Cl)cc2)N=C(N)N1` (stereo not drawn): the viability is 45.8% (active).
To `COc1ccc(N(CC(=O)NC2CCCCC2)C(=O)CNC(=O)c2ccco2)c(OC)c1` belongs 96.4%.
To `COC(=O)c1ccc(NC(=O)C23CC4CC(C2)CC(n2cnc(Cl)n2)(C4)C3)cc1` belongs 96.5%.
Regarding `Cc1ccc(C(=O)NCC2CCCO2)o1` (stereo not drawn), the viability is 101%.
To `CCOc1ccc(-n2c(N)c(C(=O)NCC3CCCO3)sc2=S)cc1` (stereo not drawn) belongs 101%.
The same measure for `CCOc1cccc(-c2nnc3sc(COc4ccc(OC)cc4)nn23)c1`: 99.8%; for `CC(=O)Oc1ccc(NC(=O)CCC2CCCCC2)c(C(=O)O)c1`: 93.2%.
Consider `CCNC(=O)NC(=O)C(C)OC(=O)c1cc(S(=O)(=O)N2CCCCCC2)ccc1OC` (stereo not drawn), for which the viability was 94.5%.
With `CC(=O)c1cccc(NC(=O)Nc2ccc(C)cc2)c1`, the viability was 109%.
On to `Cc1nc2ccccc2c(=O)n1CCCn1ccnc1`, for which the viability was 100%.
As for `CC(C)CC(N=C1NC(C)(C)Cc2ccccc21)C(=O)O` (stereo not drawn), the viability is 111%.
For `Oc1c(Cl)cc(Cl)c(Cl)c1Cc1c(O)c(Cl)cc(Cl)c1Cl`, the viability is 46.4% (active).
For `O=C(Nc1ccccc1-c1nnn(CC(=O)N2CCCc3ccccc32)n1)c1cccc(Cl)c1`, the viability is 52.5%.
The same measure for `N#CC1=C(N)Oc2c(sc3ccccc23)C1c1ccco1` (stereo not drawn): 20.2% (active); for `O=C(CSc1nnc(-c2ccccn2)n1-c1ccccc1)Nc1ccc2c(c1)OCO2`: 89.6%; for `C/C=C/C(=O)Nc1nnc(C(C)C)s1`: 103%.
To `CC(C)c1nc2ccc(C(=O)O)cc2[nH]1` belongs 98.8%; to `Cc1ccc(CN(C(=O)c2sc3ccccc3c2Cl)C2CCS(=O)(=O)C2)cc1` (stereo not drawn), 89.4%; to `C=CCn1c(SCc2c(C)noc2C)nc2sc3c(c2c1=O)CCC(C)C3` (stereo not drawn), 47.2% (active).
